From ChEMBL document CHEMBL4376872, “Scaffold Hopping of Natural Product Evodiamine: Discovery of a Novel Antitumor Scaffold with Excellent Potency against Colon Cancer” (J Med Chem, 2020)
Active and inactive are the calls of the source. The calls are words filed in the database; no cut-off is given here.

Legend:
HCT-116 = experiment: Antiproliferative activity against human HCT116 cells assessed as reduction in cell viability incubated for 72 hrs by CCK8 assay; assay type: functional, cell-based; details: HCT-116, 72 h
A549 = experiment: Antiproliferative activity against human A549 cells assessed as reduction in cell viability incubated for 72 hrs by CCK8 assay; assay type: functional, cell-based; details: A549, 72 h
MDA-MB-435 = experiment: Antiproliferative activity against human MDA-MB-435 cells assessed as reduction in cell viability incubated for 72 hrs by CCK8 assay; assay type: functional, cell-based; details: MDA-MB-435, 72 h
[1] = molecular target: T1, DNA topoisomerase 1 (Escherichia coli (strain K12)) (UniProt P06612); experiment: Inhibition of Escherichia coli Top1 assessed as decrease in relaxation of supercoiled pBR322 plasmid DNA at 100 uM using supercoiled pBR322 plasmid DNA as substrate incubated for 15 mins by agarose gel electrophoresis analysis
T1 sequence (whole entry): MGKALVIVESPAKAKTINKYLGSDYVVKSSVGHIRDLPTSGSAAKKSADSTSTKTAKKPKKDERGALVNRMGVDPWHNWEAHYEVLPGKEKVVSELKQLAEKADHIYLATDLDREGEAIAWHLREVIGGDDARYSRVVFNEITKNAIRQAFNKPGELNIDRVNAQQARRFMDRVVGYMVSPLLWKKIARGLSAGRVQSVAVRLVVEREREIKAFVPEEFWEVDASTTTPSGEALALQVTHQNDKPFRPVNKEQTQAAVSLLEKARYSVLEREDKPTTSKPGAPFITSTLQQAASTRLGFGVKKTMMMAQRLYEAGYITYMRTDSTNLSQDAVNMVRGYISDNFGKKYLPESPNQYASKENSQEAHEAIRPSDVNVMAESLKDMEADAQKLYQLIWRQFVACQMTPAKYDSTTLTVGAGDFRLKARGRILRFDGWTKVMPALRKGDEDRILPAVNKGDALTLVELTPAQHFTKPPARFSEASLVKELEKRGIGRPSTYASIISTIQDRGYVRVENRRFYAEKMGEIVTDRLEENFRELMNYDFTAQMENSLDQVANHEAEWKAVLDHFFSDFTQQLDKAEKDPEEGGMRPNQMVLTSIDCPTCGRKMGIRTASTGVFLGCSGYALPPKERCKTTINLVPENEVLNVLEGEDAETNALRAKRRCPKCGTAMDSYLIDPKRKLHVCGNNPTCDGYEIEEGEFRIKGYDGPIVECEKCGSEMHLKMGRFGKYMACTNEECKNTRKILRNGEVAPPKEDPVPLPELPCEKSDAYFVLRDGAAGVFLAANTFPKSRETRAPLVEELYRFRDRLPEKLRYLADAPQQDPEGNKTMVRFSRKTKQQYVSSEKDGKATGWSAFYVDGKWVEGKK

[2] = molecular target: DNA topoisomerase 2-alpha (Homo sapiens) (UniProt P11388); experiment: Inhibition of human Top2alpha assessed as decrease in relaxation of supercoiled pBR322 plasmid DNA at 100 uM using supercoiled pBR322 plasmid DNA as substrate incubated for 30 mins by agarose gel electrophoresis analysis
Chain of DNA topoisomerase 2-alpha (Homo sapiens) (P11388 whole entry): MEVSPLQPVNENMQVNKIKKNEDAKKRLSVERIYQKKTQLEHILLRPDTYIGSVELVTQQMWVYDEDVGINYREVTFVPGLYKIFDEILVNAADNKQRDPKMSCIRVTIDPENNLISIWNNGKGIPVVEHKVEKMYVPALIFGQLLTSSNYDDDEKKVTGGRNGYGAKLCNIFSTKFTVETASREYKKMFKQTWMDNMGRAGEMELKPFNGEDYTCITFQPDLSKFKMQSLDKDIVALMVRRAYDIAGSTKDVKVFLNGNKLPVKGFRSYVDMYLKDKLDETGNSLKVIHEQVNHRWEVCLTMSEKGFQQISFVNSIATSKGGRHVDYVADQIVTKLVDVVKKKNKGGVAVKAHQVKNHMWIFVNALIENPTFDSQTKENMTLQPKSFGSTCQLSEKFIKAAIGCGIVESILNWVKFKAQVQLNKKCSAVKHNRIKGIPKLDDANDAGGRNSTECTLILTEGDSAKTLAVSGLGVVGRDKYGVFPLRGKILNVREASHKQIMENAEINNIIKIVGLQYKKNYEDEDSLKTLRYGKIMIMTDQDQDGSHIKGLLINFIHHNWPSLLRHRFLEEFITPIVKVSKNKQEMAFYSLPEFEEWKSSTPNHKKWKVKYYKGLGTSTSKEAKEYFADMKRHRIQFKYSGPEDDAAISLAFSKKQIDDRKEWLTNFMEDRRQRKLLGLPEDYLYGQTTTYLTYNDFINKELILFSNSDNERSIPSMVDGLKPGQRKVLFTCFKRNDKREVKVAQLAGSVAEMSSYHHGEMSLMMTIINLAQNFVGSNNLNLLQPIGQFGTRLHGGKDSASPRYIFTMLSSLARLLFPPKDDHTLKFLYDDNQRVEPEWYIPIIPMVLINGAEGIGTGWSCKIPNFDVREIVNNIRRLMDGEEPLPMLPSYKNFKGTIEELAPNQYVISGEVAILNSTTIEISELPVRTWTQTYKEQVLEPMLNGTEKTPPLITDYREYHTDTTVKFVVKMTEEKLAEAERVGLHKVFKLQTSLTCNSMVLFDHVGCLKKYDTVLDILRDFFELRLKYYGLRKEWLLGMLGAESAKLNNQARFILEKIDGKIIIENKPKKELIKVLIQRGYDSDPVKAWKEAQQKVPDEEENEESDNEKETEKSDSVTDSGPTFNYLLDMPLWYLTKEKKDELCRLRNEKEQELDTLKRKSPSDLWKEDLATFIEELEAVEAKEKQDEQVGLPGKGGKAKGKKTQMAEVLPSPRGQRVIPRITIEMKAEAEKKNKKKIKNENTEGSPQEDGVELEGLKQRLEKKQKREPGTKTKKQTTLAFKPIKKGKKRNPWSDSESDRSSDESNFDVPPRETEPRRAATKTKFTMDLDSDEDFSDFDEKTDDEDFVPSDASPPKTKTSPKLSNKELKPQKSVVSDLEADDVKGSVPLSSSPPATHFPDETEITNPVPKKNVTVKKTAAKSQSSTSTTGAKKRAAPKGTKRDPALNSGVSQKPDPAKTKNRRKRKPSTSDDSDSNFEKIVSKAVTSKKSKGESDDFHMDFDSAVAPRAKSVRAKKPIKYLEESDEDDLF

BEL-7404 tumor cell line = experiment: Antiproliferative activity against human Bel7404 cells assessed as reduction in cell viability incubated for 72 hrs by CCK8 assay; assay type: functional, cell-based; details: BEL-7404, 72 h
PC-3 = experiment: Antiproliferative activity against human PC3 cells assessed as reduction in cell viability incubated for 72 hrs by CCK8 assay; assay type: functional, cell-based; details: PC-3, 72 h
K562 = experiment: Antiproliferative activity against human K562 cells assessed as reduction in cell viability incubated for 72 hrs by CCK8 assay; assay type: functional, cell-based; details: K562, 72 h
[3] = molecular target: T1, DNA topoisomerase 1 (Escherichia coli (strain K12)); experiment: Poison activity at Escherichia coli Top1 assessed as increase in […] band intensity at 100 uM using supercoiled pUC19 plasmid DNA as substrate incubated for 30 mins by agarose gel electrophoresis analysis
Outline: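 Supercoiled pUC19 plasmid DNA incubated with Top1 and test compound at 100, 50, 25 and 12.5 μM. Lanes: DNA alone, DNA + Top1, and DNA + Top1 + camptothecin (100 μM) as reference. Products resolved on gel to follow Top1-mediated relaxation.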

NCI-H446 = experiment: Antiproliferative activity against human NCI-H446 cells assessed as reduction in cell viability incubated for 72 hrs by CCK8 assay; assay type: functional, cell-based; details: NCI-H446, 72 h
SK-HEP1 = experiment: Antiproliferative activity against human SKHEP1 cells assessed as reduction in cell viability incubated for 72 hrs by CCK8 assay; assay type: functional, cell-based; details: SK-HEP1, 72 h
[4] = Antiproliferative activity against human MV-3 cells assessed as reduction in cell viability incubated for 72 hrs by CCK8 assay; assay type: functional, cell-based; details: MV-3, 72 h
[5] = Antiproliferative activity against human SW579 cells assessed as reduction in cell viability incubated for 72 hrs by CCK8 assay; assay type: functional, cell-based; details: SW579, 72 h

SMILES: COc1ccc2c(c1)C(=O)N1CCn3c(cc4ccccc43)C1N2C (centres undefined)
- IC50 (HCT-116): 49.2 µM
- IC50 (A549): 15.6 µM
- IC50 (MDA-MB-435): 168 µM

SMILES: COc1ccc2c(c1)cc1n2C(C)(C)CN2C(=O)c3ccccc3N(C)C12 (centres undefined)
- IC50 (HCT-116): 6.2 µM
- IC50 (A549): 181 µM
- IC50 (MDA-MB-435): 86.4 µM

SMILES: CN1c2ccc(F)cc2C(=O)N2CCn3c(cc4cc(Br)ccc43)C21 (centres undefined)
- IC50 (HCT-116): 28.5 µM
- IC50 (A549): > 200 µM
- IC50 (MDA-MB-435): 97.6 µM

SMILES: COc1ccc2c(c1)N(C)C1c3cc4cc(Br)ccc4n3CCN1C2=O (centres undefined)
- IC50 (HCT-116): > 200 µM
- IC50 (A549): > 200 µM
- IC50 (MDA-MB-435): > 200 µM

SMILES: COc1ccc2c(c1)c(Br)c1n2CCN2C(=O)c3cc(F)ccc3N(C)C12 (centres undefined)
- IC50 (HCT-116): 9.2 µM
- IC50 (A549): 12.3 µM
- IC50 (MDA-MB-435): 89.1 µM

SMILES: COc1ccc2c(c1)c(C=O)c1n2CCN2C(=O)c3cc(C)ccc3N(C)C12 (centres undefined)
- IC50 (HCT-116): 18.1 µM
- IC50 (A549): > 200 µM
- IC50 (MDA-MB-435): 70.5 µM

SMILES: CN1c2ccsc2C(=O)N2CCn3c(cc4cc(O)ccc43)C21 (centres undefined)
- IC50 (HCT-116): 106 µM
- IC50 (A549): 30.3 µM
- IC50 (MDA-MB-435): 66.8 µM

SMILES: COc1ccc2c(c1)cc1n2CCN2C(=O)c3cc(N)ccc3N(C)C12 (centres undefined)
- IC50 (HCT-116): > 200 µM
- IC50 (A549): > 200 µM
- IC50 (MDA-MB-435): > 200 µM

SMILES: CN1c2ccccc2C(=S)N2CCn3c(cc4cc(F)ccc43)C21 (centres undefined)
- IC50 (HCT-116): > 200 µM
- IC50 (A549): > 200 µM
- IC50 (MDA-MB-435): > 200 µM

SMILES: COc1ccc2c(c1)cc1n2CCN2C(=O)c3cc(Cl)ccc3N(C)C12 (centres undefined)
- IC50 (HCT-116): 61.3 µM
- IC50 (A549): > 200 µM
- IC50 (MDA-MB-435): > 200 µM

SMILES: CN1c2ccc(F)cc2C(=O)N2CCn3c(cc4cc(OC(F)(F)F)ccc43)C21 (centres undefined)
- IC50 (HCT-116): 0.83 µM
- IC50 (A549): 95.5 µM
- IC50 (MDA-MB-435): > 200 µM

SMILES: Cc1ccc2c(c1)c(Br)c1n2CCN2C(=O)c3ccccc3N(C)C12 (centres undefined)
- IC50 (HCT-116): 3.3 µM
- IC50 (A549): 14.1 µM
- IC50 (MDA-MB-435): 12.3 µM

SMILES: Cc1ccc2c(c1)cc1n2CCN2C(=O)c3cc(F)ccc3N(C)C12 (centres undefined)
- IC50 (HCT-116): 0.06 µM
- IC50 (A549): 22.8 µM
- IC50 (MDA-MB-435): 1 µM

SMILES: CN1c2ccc(F)cc2C(=O)N2CCn3c(cc4cc(Cl)ccc43)C21 (centres undefined)
- IC50 (HCT-116): 6.7 µM
- IC50 (A549): 53 µM
- IC50 (MDA-MB-435): 143 µM

SMILES: Cc1ccc2c(c1)cc1n2CCN2C(=O)c3ccccc3N(C)C12 (centres undefined)
- IC50 (HCT-116): 0.03 µM
- inhibition [1]: Active
- IC50 (A549): > 200 µM
- IC50 (MDA-MB-435): 13.3 µM
- inhibition [2]: inactive

SMILES: CC[C@@]1(O)C(=O)OCc2c1cc1n(c2=O)Cc2cc3ccccc3nc2-1 [CAMPTOTHECIN]
- IC50 (BEL-7404 tumor cell line): 0.4 µM
- IC50 (PC-3): 2.4 µM
- IC50 (K562): < 0.003 µM
- IC50 (HCT-116): 0.02 µM
- Activity [3]: Active
- IC50 (A549): 2.8 µM
- IC50 (NCI-H446): > 200 µM
- IC50 (SK-HEP1): 0.9 µM
- IC50 (MDA-MB-435): 2.7 µM
- IC50 [4]: 0.003 µM
- IC50 [5]: 0.7 µM

SMILES: COc1ccc2c(c1)c(C)c1n2CCN2C(=O)c3cc(F)ccc3N(C)C12 (centres undefined)
- IC50 (HCT-116): 21.9 µM
- IC50 (A549): 13.2 µM
- IC50 (MDA-MB-435): 132 µM

SMILES: CN1c2ccc(F)cc2C(=O)N2CCn3c(cc4cc(OC5CCCCC5)ccc43)C21 (centres undefined)
- IC50 (HCT-116): 66.8 µM
- IC50 (A549): 174 µM
- IC50 (MDA-MB-435): 50.1 µM

SMILES: CN1c2ccccc2C(=O)N2CCn3c(cc4ccc(Cl)cc43)C21 (centres undefined)
- IC50 (HCT-116): > 200 µM
- IC50 (A549): > 200 µM
- IC50 (MDA-MB-435): > 200 µM

SMILES: COc1cc2cc3n(c2c(OC)c1OC)CCN1C(=O)c2ccccc2N(C)C31 (centres undefined)
- IC50 (HCT-116): > 200 µM
- IC50 (A549): > 200 µM
- IC50 (MDA-MB-435): > 200 µM

SMILES: CN1c2ccccc2C(=O)N2CCn3c(cc4cc(F)ccc43)C21 (centres undefined)
- IC50 (HCT-116): > 200 µM
- IC50 (A549): > 200 µM
- IC50 (MDA-MB-435): > 200 µM

SMILES: COc1ccc2c(c1)c(CO)c1n2CCN2C(=O)c3cc(F)ccc3N(C)C12 (centres undefined)
- IC50 (HCT-116): 5.6 µM
- IC50 (A549): 6.6 µM
- IC50 (MDA-MB-435): 22.8 µM

SMILES: COc1ccc2c(c1)cc1n2CCN2C(=O)c3cc(Br)ccc3N(C)C12 (centres undefined)
- IC50 (HCT-116): > 200 µM
- IC50 (A549): > 200 µM
- IC50 (MDA-MB-435): > 200 µM
